The values that follow come from ChEMBL document CHEMBL1141198, “Design and synthesis of tri-ring P3 benzamide-containing aminonitriles as potent, selective, orally effective inhibitors of cathepsin K” (J Med Chem, 2005).

One data set has as its system Osteoclast. Kind of data set: In vitro bone resorption in isolated rabbit osteoclasts. The note with it: Oryctolagus cuniculus. It counts as functional, cell-based. The essentials:
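Bovine bone degraded by isolated rabbit osteoclasts; collagen degradation read by ELISA. 8-point dose–response curves; IC50 derived.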

The next data set has as its target Cathepsin B (Homo sapiens, UniProt P07858). Description: Inhibitory constant against human cathepsin B using Boc-Leu-Lys-Arg-AMC substrate. Conditions: read-out: Ki app.
The subject of data set [1] is Rattus norvegicus. Kind of data set: Terminal half-life in rat administered with 0.5 mg/kg, iv. It counts as functional, organism-based. Further details: dose 0.5 mg/kg. The essentials: (§1)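 Rats, three per study, cassette iv dosing of up to four compounds. Formulation DMSO (<20%), PEG 400 (<20%) and water at 0.5 mg/mL per compound, given at 1 mL/kg for 0.5 mg/kg per compound.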

The nature of data set [2]: Maximum concentration in rat administered with 0.5 mg/kg, iv. It counts as ADME, organism-based. Further details: dose 0.5 mg/kg, route intravenous. The note with it: in vivo.
Data set [3] deals with Rattus norvegicus. Kind of data set: Mean residence time in rat administered with 0.5 mg/kg, iv. It counts as functional, organism-based. Further details: dose 0.5 mg/kg. The essentials: as §1
In data set [4] the target is Cathepsin K (Homo sapiens) (UniProt P43235). Description: Inhibitory constant against human cathepsin K using Z-Phe-Arg-AMC substrate. Conditions: read-out: Ki app.
Another data set deals with Procathepsin L (Homo sapiens, UniProt P07711). Description: Inhibitory constant against human cathepsin L using Z-Phe-Arg-AMC substrate. The note with it: read-out: Ki app. The essentials:
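Recombinant human cathepsin L at 500 pM in 50 mM MES pH 5.5, 2.5 mM DTT, 2.5 mM EDTA, 10% DMSO. Enzyme preincubated with inhibitor (8 concentrations) 30 min at 21–24 °C. Reaction started with 10 μM Z-Phe-Arg-AMC; AMC fluorescence (ex 355/em 460 nm) over first ~5 min. Ki(app) fitted with Morrison tight-binding model.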

A further data set addresses Cathepsin S (Homo sapiens, UniProt P25774). Description: Inhibitory constant against human cathepsin S using Z-Val-Val-Arg-AMC substrate. Conditions: read-out: Ki app. The essentials: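 Recombinant human cathepsin S at 500 pM in 50 mM MES pH 6.5, 2.5 mM β-mercaptoethanol, 2.5 mM EDTA, 100 mM NaCl, 0.001% BSA, 10% DMSO. 30 min enzyme–inhibitor preincubation at 21–24 °C, 8 inhibitor concentrations. Started with 60 μM Z-Val-Val-Arg-AMC; initial rates by AMC fluorescence (ex 355/em 460). Ki(app) by Morrison tight-binding fit.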

A value given as a limit tells only on which side of the number the result lay.

Cathepsin S, sequence (P25774 whole entry): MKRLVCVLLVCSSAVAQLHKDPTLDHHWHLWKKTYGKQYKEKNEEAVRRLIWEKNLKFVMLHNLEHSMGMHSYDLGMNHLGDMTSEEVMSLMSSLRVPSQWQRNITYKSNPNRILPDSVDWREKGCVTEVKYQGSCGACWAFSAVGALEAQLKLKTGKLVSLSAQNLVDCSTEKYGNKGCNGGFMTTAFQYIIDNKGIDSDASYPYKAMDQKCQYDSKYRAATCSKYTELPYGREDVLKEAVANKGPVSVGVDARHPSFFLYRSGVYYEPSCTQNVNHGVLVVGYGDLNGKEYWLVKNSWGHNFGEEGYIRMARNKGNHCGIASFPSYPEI
Procathepsin L, sequence (P07711 whole entry): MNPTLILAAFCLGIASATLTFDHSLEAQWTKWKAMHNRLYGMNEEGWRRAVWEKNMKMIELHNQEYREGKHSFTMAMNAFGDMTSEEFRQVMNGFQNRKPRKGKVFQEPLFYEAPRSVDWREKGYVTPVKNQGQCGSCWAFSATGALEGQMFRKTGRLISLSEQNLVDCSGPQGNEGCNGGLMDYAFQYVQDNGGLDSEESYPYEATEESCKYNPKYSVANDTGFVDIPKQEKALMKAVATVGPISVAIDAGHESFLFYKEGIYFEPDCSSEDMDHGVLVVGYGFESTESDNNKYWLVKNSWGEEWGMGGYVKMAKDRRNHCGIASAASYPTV

The molecule `N#CCNC(=O)C1(NC(=O)c2ccc(-c3csc(N4CCOCC4)n3)cc2)CCCCC1` displayed an IC50 in the data set on Osteoclast of 0.035 µM. Also, the Ki on Cathepsin B came out at 3.1 µM; in data set [4] it was 0.0023 µM; at Procathepsin L, 74 µM; at Cathepsin S, 13 µM. The same molecule gave a T1/2 in the data set on Rattus norvegicus [1] of 29 min. Moreover, in data set [2], the maximum concentration (Cmax) is 1400 nM. The MRT with Rattus norvegicus [3] came out at 28 min.

On to `N#CCNC(=O)C1(NC(=O)c2cccc(Br)c2)CCCCC1`, for which the Ki at Cathepsin B worked out at 7.9 µM; in data set [4] it was 0.23 µM; on Procathepsin L, 7.9 µM; on Cathepsin S it was 6.2 µM.

As for `N#CCNC(=O)C1(NC(=O)c2ccc(Br)s2)CCCCC1`, the Ki worked out at 3.1 µM at Cathepsin B, 0.016 µM in data set [4], 5.9 µM at Procathepsin L and 1.4 µM at Cathepsin S.

Take `CN(C)C1CCN(c2nc(-c3ccc(C(=O)NC4(C(=O)NCC#N)CCCCC4)cc3)cs2)C1` (stereo not given): the IC50 in the data set on Osteoclast was determined as 0.11 µM. For the same molecule, the Ki on Cathepsin B worked out at 1.7 µM; in data set [4], 0.00079 µM; on Procathepsin L, 12 µM; on Cathepsin S, 26 µM. The T1/2 in the data set on Rattus norvegicus [1] came to 38 min. The peak level in data set [2] (Cmax) was 300 nM. The molecule further had an MRT with Rattus norvegicus [3] of 41 min.

In the case of `N#CCNC(=O)C1(NC(=O)c2ccc(-c3ccccc3)cc2)CCCCC1`, the Ki was 1.3 µM on Cathepsin B, 0.0062 µM in data set [4], 23 µM at Procathepsin L and 8.8 µM on Cathepsin S.

On to `CC(C)N(C)C1CCN(c2nc(-c3ccc(C(=O)NC4(C(=O)NCC#N)CCCCC4)cc3)cs2)CC1`, for which, in the data set on Osteoclast, inhibition was half-maximal at 0.011 µM (IC50). The Ki at Cathepsin B came to 1.4 µM; in data set [4], 0.0016 µM; on Procathepsin L it was 15 µM; at Cathepsin S, 3.2 µM. This molecule also had a T1/2 in the data set on Rattus norvegicus [1] of 115 min. The molecule also gave a maximum concentration (Cmax) in data set [2] of 430 nM. The MRT with Rattus norvegicus [3] was 121 min.

On to `N#CCNC(=O)C1(NC(=O)CCc2ccccc2)CCCCC1`, for which the Ki was 99 µM at Cathepsin B, 0.41 µM in data set [4], greater than 150 µM on Procathepsin L and 34 µM on Cathepsin S.

Regarding `CN1CCN(C(=O)c2ccc(C(=O)NC3(C(=O)NCC#N)CCCCC3)cc2)CC1`, the Ki was 13 µM on Cathepsin B, 0.014 µM in data set [4], greater than 150 µM at Procathepsin L and 110 µM on Cathepsin S.

In the case of `CC[C@H](C)[C@H](NC(=O)OCc1ccccc1)C(=O)NCC#N`, the Ki on Cathepsin B is 70 µM; in data set [4] it was 1.5 µM; on Procathepsin L, 25 µM; on Cathepsin S, 14 µM.

Regarding `CC(C)(C)C[C@H](NC(=O)OCc1ccccc1)C(=O)NCC#N`, the Ki on Cathepsin B was found to be 63 µM; in data set [4], 0.23 µM; on Procathepsin L it was 23 µM; at Cathepsin S, 0.15 µM.

As for `N#CCNC(=O)C1(NC(=O)c2ccc(-c3ccc(-c4ccno4)cc3)cc2)CCCCC1`, the IC50 in the data set on Osteoclast came to 0.037 µM. The Ki at Cathepsin B came to 1.8 µM; in data set [4], 0.0054 µM; on Procathepsin L, 0.42 µM; at Cathepsin S it was 2.5 µM.

Consider `N#CCNC(=O)C1(NC(=O)OCc2ccccc2)CCCC1`, for which the Ki at Cathepsin B was 110 µM; in data set [4], 1.5 µM; at Procathepsin L it was greater than 150 µM; at Cathepsin S, greater than 150 µM.

With `N#CCNC(=O)C1(NC(=O)c2ccc(-c3csc(CN4CCOCC4)n3)cc2)CCCCC1`, 0.21 µM corresponded to half-maximal inhibition with Osteoclast (IC50). The Ki was found to be 3.8 µM at Cathepsin B, 0.0087 µM in data set [4], 2.2 µM on Procathepsin L and 0.25 µM at Cathepsin S. This molecule yielded a Cmax in data set [2] of 550 nM. Moreover, the MRT with Rattus norvegicus [3] worked out at 15.6 min.

`CC(C[C@H](NC(=O)OCc1ccccc1)C(=O)NCC#N)C(F)(F)F` (stereo not given in full): the Ki is greater than 150 µM on Cathepsin B, 0.35 µM in data set [4], 22 µM at Procathepsin L and 0.4 µM at Cathepsin S.

As for `CC(C)C[C@](C)(NC(=O)OCc1ccccc1)C(=O)NCC#N`, the Ki at Cathepsin B was greater than 150 µM; in data set [4] it was 1.8 µM; on Procathepsin L, greater than 150 µM; at Cathepsin S, 4.2 µM.

Consider `C#Cc1ccc(C(=O)NC2(C(=O)NCC#N)CCCCC2)cc1`, for which the Ki was determined as 1.1 µM at Cathepsin B, 0.013 µM in data set [4], 18 µM at Procathepsin L and 15 µM at Cathepsin S.

Turning to `CN1CCN(c2ccc(C(=O)NC3(C(=O)NCC#N)CCCCC3)cc2)CC1`, the Ki at Cathepsin B came out at 2.7 µM; in data set [4], 0.0015 µM; on Procathepsin L, 9.6 µM; at Cathepsin S it was 16 µM.

Consider `N#CCNC(=O)[C@@H](NC(=O)OCc1ccccc1)c1ccccc1`, for which the Ki at Cathepsin B was greater than 150 µM; in data set [4], 17 µM; on Procathepsin L it was 88 µM; on Cathepsin S, 3.5 µM.

For the molecule `N#CCNC(=O)C1(NC(=O)OCc2ccccc2)CC1`, the Ki (at Cathepsin B; in data set [4]; on Procathepsin L; on Cathepsin S) was greater than 150 µM in each case.

In the data set with Osteoclast, `CN1CCC[C@H]1COc1ccc(-c2ccc(C(=O)NC3(C(=O)NCC#N)CCCCC3)cc2)cc1` yielded an IC50 of 0.024 µM. Besides, the Ki at Cathepsin B is 0.59 µM; in data set [4], less than 0.00025 µM; on Procathepsin L it was 4 µM; at Cathepsin S, 10 µM.

For the molecule `CCCN1CCN(c2ccc(C(=O)NC3(C(=O)NCC#N)CCCCC3)cc2)CC1` [BALICATIB], the results for the Ki on Cathepsin B, at Procathepsin L and on Cathepsin S were 2.9 µM, 18 µM and 28 µM, respectively.

For the molecule `N#CCNC(=O)[C@H](Cc1ccc2ccccc2c1)NC(=O)OCc1ccccc1`, the Ki is 3 µM on Cathepsin B, 30 µM in data set [4], 0.054 µM on Procathepsin L and 0.18 µM at Cathepsin S.

Turning to `CN(C)c1ccc(C(=O)NC2(C(=O)NCC#N)CCCCC2)cc1`, the Ki was 5.2 µM on Cathepsin B, 0.0033 µM in data set [4], 48 µM on Procathepsin L and 35 µM at Cathepsin S.

`N#CCNC(=O)C1(NC(=O)c2cccc(-c3ccccc3)c2)CCCCC1`: the Ki on Cathepsin B stood at 8.3 µM; in data set [4], 0.21 µM; at Procathepsin L, 22 µM; on Cathepsin S, 1.9 µM.

Regarding `N#CCNC(=O)C1(NC(=O)c2csc(-c3ccncc3)n2)CCCCC1`, the Ki at Cathepsin B was 9.3 µM; in data set [4] it was 0.15 µM; at Procathepsin L it was greater than 150 µM; on Cathepsin S it was 4 µM.

Regarding `N#CCNC(=O)C1(NC(=O)c2ccc(N)cc2)CCCCC1`, the Ki at Cathepsin B came out at 10 µM; in data set [4], 0.032 µM; on Procathepsin L, 45 µM; at Cathepsin S it was 6.5 µM.

For the molecule `N#CCNC(=O)C1(NC(=O)c2ccc(Br)cc2)CCCCC1`, the Ki at Cathepsin B is 2.3 µM; in data set [4], 0.018 µM; at Procathepsin L, 17 µM; on Cathepsin S, 10 µM.

As for `CCCC[C@H](NC(=O)OCc1ccccc1)C(=O)NCC#N`, the Ki was greater than 150 µM on Cathepsin B, 0.49 µM in data set [4], 37 µM on Procathepsin L and 0.86 µM on Cathepsin S.

Consider `C[C@@H](O)[C@H](NC(=O)OCc1ccccc1)C(=O)NCC#N`, for which the Ki at Cathepsin B was greater than 150 µM; in data set [4], 11 µM; at Procathepsin L it was 14 µM; at Cathepsin S, 42 µM.

Regarding `CN(C)c1ccc(-c2ccc(C(=O)NC3(C(=O)NCC#N)CCCCC3)cc2)cc1`, the Ki was 0.68 µM at Cathepsin B, 0.002 µM in data set [4], 3.2 µM at Procathepsin L and 5.7 µM on Cathepsin S.

Consider `CC(C)(C)[C@H](NC(=O)OCc1ccccc1)C(=O)NCC#N`, for which the Ki at Cathepsin B is greater than 150 µM; in data set [4], 1.9 µM; on Procathepsin L, greater than 150 µM; at Cathepsin S, greater than 150 µM.

Turning to `CN1CCN(S(=O)(=O)c2ccc(C(=O)NC3(C(=O)NCC#N)CCCCC3)cc2)CC1`, the Ki on Cathepsin B was 3.1 µM; in data set [4], 0.013 µM; on Procathepsin L it was 71 µM; on Cathepsin S, 102 µM.

On to `N#CCNC(=O)C1(NC(=O)c2ccc(N3CCOCC3)cc2)CCCCC1`, for which the Ki on Cathepsin B came to 8.6 µM; in data set [4], 0.019 µM; on Procathepsin L it was 50 µM; on Cathepsin S, 42 µM.

In the case of `CC(C)C[C@@H](NC(=O)OCc1ccccc1)C(=O)NCC#N`, the Ki at Cathepsin B is greater than 150 µM; in data set [4], 13 µM; on Procathepsin L it was greater than 150 µM; on Cathepsin S it was 13.6 µM.

As to `CN1CCC(N(C)c2ccc(-c3ccc(C(=O)NC4(C(=O)NCC#N)CCCCC4)cc3)cc2)C1` (stereo not given), the IC50 in the data set with Osteoclast stood at 0.033 µM. In addition, the Ki on Cathepsin B was 0.34 µM; in data set [4] it was less than 0.00025 µM; on Procathepsin L, 2 µM; at Cathepsin S, 8.7 µM.

On to `N#CCNC(=O)C1(NC(=O)OCc2ccccc2)CCCCC1`, for which the Ki at Cathepsin B was 64 µM; in data set [4], 0.084 µM; on Procathepsin L, 95 µM; on Cathepsin S it was 31 µM.

In the case of `CC(C)C[C@H](NC(=O)OCc1ccccc1)C(=O)NCC#N`, the Ki on Cathepsin B worked out at 123 µM; in data set [4], 0.0347 µM; on Procathepsin L it was 2.79 µM; at Cathepsin S it was 0.143 µM.
